One may read the EC50 as the concentration needed to bring the measured effect to its halfway point.

Converted amounts (≈) assume the structure as drawn. The source made the active and inactive calls. The calls are words filed in the database; no cut-off is given here.

The subject of data set [1] is Leishmania infantum. The experiment in a line: Antileishmanial activity against intracellular Leishmania infantum chagasi MHOM/BR/00/1669 amastigotes infected in mouse RAW264.7 cells assessed as inhibition of parasite growth after 48 hrs. Particulars: chagasi MHOM/BR/00/1669, RAW264.7, 48 h. Format: functional, organism-based. The essentials:
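RAW 264.7 macrophages (4×10^5/well, RPMI-1640 + 10% FBS) adhered for 24 h, then infected with promastigotes at 1:10 for 2 h. Non-adherent parasites rinsed off and cells held 72 h. Compounds added from ethanol stocks in six two-fold dilutions for 48 h at 37 °C, 5% CO2. Amastigotes detected by cell ELISA (saponin permeabilization, rabbit anti-Leishmania serum 1:500, peroxidase anti-rabbit, OPD, 492 nm).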

A short description of data set [2]: Cytotoxicity against mouse RAW264.7 cells assessed as cell survival at 100 ug/ml after 48 hrs by MTT assay. In kind it is cell-based. Particulars: read-out: Survival. The essentials:
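RAW 264.7 cells were seeded at 4×10^4/well. Compounds were dissolved at 0.2% in ethanol and diluted in M199 medium, highest concentration 100 µg/mL. Cells were exposed for 48 h at 37 °C in humidified 5% CO2, with […] vehicle controls. Viability was read by MTT.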
In general terms: Tetrazolium dyes change colour on reduction, which living cells bring about.

For data set [3], the system named is Leishmania infantum. Put plainly: Antileishmanial activity against intracellular Leishmania infantum chagasi MHOM/BR/00/1669 amastigotes infected in BALB/c mouse assessed as inhibition of parasite growth in spleen at 100 mg/kg, ip once daily treated after 30 days post infection for 30 days. More on the design: dose 100 mg/kg. In kind it is functional, organism-based. The gist of the method:
(§1)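 Male BALB/c mice, 21 days old, infected IP with 1×10^7 Ficoll-purified metacyclic promastigotes; infection confirmed by liver and spleen imprints at 35 days. Compounds given IP at 100 mg/kg once daily for 30 days, 0.5 mL injected, n = 5 per group. Controls were Glucantime (80 mg/Kg intramuscular) and water. Liver and spleen collected afterwards; amastigotes detected qualitatively by anti-Leishmania immunohistochemistry with DAB.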

Data set [4] relates to Leishmania infantum. Put plainly: Antileishmanial activity against intracellular Leishmania infantum chagasi MHOM/BR/00/1669 amastigotes infected in BALB/c mouse assessed as inhibition of parasite growth in liver at 100 mg/kg, ip once daily treated after 30 days post infection for 30 days. In kind it is functional, organism-based. More on the design: dose 100 mg/kg. The gist of the method:
as §1

In data set [5] the test system is Leishmania infantum. The experiment in a line: Antileishmanial activity against axenically cultured Leishmania infantum chagasi MHOM/BR/00/1669 promastigotes assessed as inhibition of parasite growth after 24 hrs. Particulars: chagasi MHOM/BR/00/1669, 24 h.

On to `CC(=O)Oc1cc(C)ccc1C(C)C`, for which the EC50 with Leishmania infantum [1] is 10.9 µg/mL (≈ 57 µM); in the data set on Leishmania infantum [5] it was 9.07 µg/mL (≈ 47.2 µM). In addition, the viability at 48 h, 100 ug/ml in data set [2] is more than 100%. The outcome in the data set on Leishmania infantum [3] was inactive. Also, in the data set with Leishmania infantum [4], the result was Active.

As for `Cc1ccc(C(C)C)c(OC(=O)c2ccccc2)c1`, the EC50 in the data set on Leishmania infantum [1] worked out at 15.1 µg/mL (≈ 59.3 µM); in the data set on Leishmania infantum [5] it was 8.67 µg/mL (≈ 34.1 µM). For the same compound, in data set [2], the viability at 48 h, 100 ug/ml was 63.6%. Further, the outcome with Leishmania infantum [3] and in the data set on Leishmania infantum [4] was Active.

For the compound `C[C@@H]1[C@H](O)[C@@H](C)/C=C/C=C/C=C/C=C/C=C/C=C/C=C/[C@H](O[C@@H]2O[C@H](C)[C@@H](O)[C@H](N)[C@@H]2O)C[C@@H]2O[C@](O)(C[C@@H](O)C[C@@H](O)[C@H](O)CC[C@@H](O)C[C@@H](O)CC(=O)O[C@H]1C)C[C@H](O)[C@H]2C(=O)O` [AMPHOTERICIN B], the EC50 in the data set on Leishmania infantum [1] stood at 20.4 µg/mL (≈ 22.1 µM). The viability at 48 h, 100 ug/ml in data set [2] was determined as 98.5%.

With `C=CCc1ccc(O)c(OC)c1` [EUGENOL], the EC50 with Leishmania infantum [1] is 20.8 µg/mL (≈ 127 µM); in the data set with Leishmania infantum [5], 56.1 µg/mL (≈ 342 µM). Besides, the viability at 48 h, 100 ug/ml in data set [2] was 29%.

In the case of `C=CCc1ccc(OC(C)=O)c(OC)c1` [EUGENYL ACETATE], the values for the EC50 in the data set on Leishmania infantum [1] and with Leishmania infantum [5] were 18.5 µg/mL and 23.2 µg/mL, respectively. The viability at 48 h, 100 ug/ml in data set [2] was more than 100%. Further, the result in the data set on Leishmania infantum [3] and in the data set on Leishmania infantum [4] was Active.

Consider `C=CCc1ccc(OC(=O)c2ccccc2)c(OC)c1` [EUGENYL BENZOAT], for which the EC50 is 14.9 µg/mL (≈ 55.6 µM) with Leishmania infantum [1] and 10.6 µg/mL (≈ 39.4 µM) in the data set with Leishmania infantum [5]. Also, the viability at 48 h, 100 ug/ml in data set [2] was 97.7%. In addition, the result in the data set with Leishmania infantum [3] and in the data set on Leishmania infantum [4] was Active.

On to `N=C(N)c1ccc(OCCCCCOc2ccc(C(=N)N)cc2)cc1` [PENTAMIDINE], for which the viability at 48 h, 100 ug/ml in data set [2] came to 85.6%. In addition, in the data set on Leishmania infantum [5], the EC50 turned out to be 5.3 µg/mL (≈ 15.6 µM).

Turning to `Cc1ccc(C(C)C)c(O)c1` [THYMOL], the EC50 in the data set with Leishmania infantum [1] was 23.9 µg/mL (≈ 159 µM). Besides, the viability at 48 h, 100 ug/ml in data set [2] is 36.5%.

MEGLUMINE ANTIMONATE: in the data set with Leishmania infantum [3], the result was inactive.

Values taken from ChEMBL document CHEMBL3351971 (Bioorg Med Chem, 2014).
